Experimental findings from ChEMBL document CHEMBL1144749, “Development of 2-t butyl-N-methyl pyrimidones as potent inhibitors of HIV integrase” (Bioorg Med Chem Lett, 2008) are described below.

Bounds are passed on as bounds.

The target in series [1] is Human immunodeficiency virus type 1 integrase (Human immunodeficiency virus 1, UniProt Q7ZJM1). Briefly: Inhibition of HIV1 recombinant integrase strand transfer activity. The procedure, abridged:
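Strand-transfer assay: inhibitors added after integrase assembly and washes. IC50 is the concentration reducing integrase activity by 50%. Mean of at least three independent experiments.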

The subject of series [2] is Human immunodeficiency virus 1. Nature of the series: Antiviral activity against HIV1 3b in human MT4 cells assessed as inhibition of viral spread in presence of 50% normal human serum. Type of series: functional. To be noted: Human immunodeficiency virus 1, 3b, read-out: CIC95. The gist of the method: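 Spread assay: HIV-1 IIIb infection of MT-4 T-lymphoid cells run with 50% normal human serum. CIC95 is the concentration inhibiting 95% of viral spread.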

Series [3] has as its system Human immunodeficiency virus 1. Nature of the series: Antiviral activity against HIV1 3b in human MT4 cells assessed as inhibition of viral spread in presence of 10% heat-inactivated fetal bovine serum. Type of series: functional. The note with it: Human immunodeficiency virus 1, 3b, read-out: CIC95. The gist of the method: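 Spread assay: HIV-1 IIIb infection of MT-4 T-lymphoid cells in medium with 10% heat-inactivated FBS. CIC95 is the concentration inhibiting 95% of viral spread. Mean of at least 3 independent experiments.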

The species entered for the next series is Homo sapiens. Nature of the series: Fraction unbound in human plasma proteins after 1 hr.
A short description of series [4]: Terminal half life in Sprague-Dawley rat plasma at 3 mg/kg, iv. Type of series: ADME, organism-based. More on the design: dose 3 mg/kg, route intravenous. The procedure, abridged:
(§1)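 Sprague–Dawley rats dosed iv in 20% DMSO/60% PEG400/20% water, or orally as a 1% methylcellulose suspension. Outputs: AUC after po dosing, plasma clearance, terminal-phase plasma half life after iv dosing, oral bioavailability.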

Series [5] can be described thus: Clearance in Sprague-Dawley rat plasma at 3 mg/kg, iv and 3 mg/kg, po. Type of series: ADME, organism-based. The gist of the method: as §1
Series [6] in a line: (§2) Oral bioavailability in Sprague-Dawley rat at 3 mg/kg. It counts as ADME, organism-based. To be noted: Sprague-Dawley, in vivo. The procedure, abridged: as §1
A short description of series [7]: (§3) AUC in Sprague-Dawley rat at 3 mg/kg, po. It counts as ADME, organism-based, Plasma. More on the design: dose 3 mg/kg, route oral. To be noted: Sprague-Dawley, plasma. The gist of the method: as §1
Series [8] is described as follows: Metabolic stability assessed as intrinsic clearance in rat microsome at 1 uM after 90 mins. Type of series: ADME. The note with it: liver microsomes. The procedure, abridged: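 Compound at 1 µM with microsomes at 1 mg/ml. Substrate degradation followed by LC/MS/MS over a 90 min incubation.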
In general terms: Liver microsomes are vesicles of endoplasmic reticulum, rich in cytochrome P450 enzymes.

Series [9] concerns Rattus norvegicus. The series is described as §2. To be noted: in vivo. Type of series: ADME, organism-based. The gist of the method:
as §1

Series [10] deals with Rattus norvegicus. The series is described as §3. To be noted: in vivo. More on the design: dose 3 mg/kg, route oral. Type of series: ADME, organism-based, Plasma. The procedure, abridged:
as §1

Usually IC50 stands for the midpoint of a concentration-inhibition curve. What is called fraction unbound is free concentration divided by total concentration. The half-life is the time needed for the level to fall by half in the phase considered. The low end stands for fast loss, the high end for slow loss. Broadly, the bioavailability is the share of a dose that reaches the circulation, judged against a reference dose that is usually intravenous. Low values mean poor availability, high ones good availability. By AUC is commonly meant the area under the concentration-time curve, a measure of exposure. Higher therefore signals high exposure. One may read the microsomal CLint as a measure of how fast metabolising enzymes remove a compound, apart from limits set by blood flow.

Human immunodeficiency virus type 1 integrase, sequence (Q7ZJM1 whole entry): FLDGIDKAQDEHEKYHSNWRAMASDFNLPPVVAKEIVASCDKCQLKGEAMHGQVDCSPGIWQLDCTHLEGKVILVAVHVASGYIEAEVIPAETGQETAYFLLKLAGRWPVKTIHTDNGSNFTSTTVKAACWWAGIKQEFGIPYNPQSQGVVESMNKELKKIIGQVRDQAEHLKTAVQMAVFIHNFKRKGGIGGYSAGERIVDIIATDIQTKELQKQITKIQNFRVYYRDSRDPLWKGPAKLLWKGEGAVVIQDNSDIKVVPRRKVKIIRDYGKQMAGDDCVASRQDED

With `Cn1c(C(C)(C)C)nc(C(=O)NCc2ccc(F)cc2C(=O)NCC(F)(F)F)c(O)c1=O`, the IC50 in series [1] came out at 90 nM. The IC95 worked out at 120 nM in series [2] and 30 nM in [3]. This compound displayed a fraction unbound at 1 h in the series listed under Homo sapiens of 0.01.

For the compound `O=C(NCc1ccc(F)cc1)c1nc(-c2cccs2)nc(O)c1O`, the IC95 in series [3] is more than 10000 nM.

Turning to `Cc1noc(-c2cc(F)ccc2CNC(=O)c2nc(C(C)(C)C)nc(O)c2O)n1`, in series [1], the half-maximal inhibitory concentration (IC50) stood at 20 nM. The results for the IC95 in series [2] and in series [3] were more than 1000 nM and 120 nM, respectively.

For `CN(C)C(=O)c1cc(F)ccc1CNC(=O)c1nc(C(C)(C)C)n(C)c(=O)c1O`, in [1], the IC50 stood at 180 nM. In addition, the IC95 in series [2] and in series [3] was 30 nM throughout. Moreover, in the series filed under Homo sapiens, the free fraction (fraction unbound) at 1 h is 0.18.

Consider `Cn1c(C(C)(C)C)nc(C(=O)NCc2ccc(F)cc2C(=O)N2CCCC2)c(O)c1=O`, for which the 50% inhibitory concentration (IC50) in series [1] turned out to be 230 nM. Moreover, the IC95 in series [2] and in [3] was 120 nM each time.

For the compound `CN1CCN(C(=O)c2cc(F)ccc2CNC(=O)c2nc(C(C)(C)C)n(C)c(=O)c2O)CC1`, the concentration for half-maximal inhibition (IC50) in [1] was 490 nM. Further, the IC95 in series [2] and in [3] was 120 nM throughout. This compound returned a free fraction (fraction unbound) at 1 h in the series listed under Homo sapiens of 0.34.

As for `CNC(=O)c1cc(F)ccc1CNC(=O)c1nc(C(C)(C)C)n(C)c(=O)c1O`, the half-life in [4] was 1.6 h. For the same compound, in [5], the clearance is 24 mL/min/kg. In series [6], this compound displayed a bioavailability of 18%. Also, in series [1], the concentration for half-maximal inhibition (IC50) stood at 20 nM. Moreover, the IC95 in series [2] and in [3] was 10 nM each time. For the same compound, in [7], the AUC amounted to 1.4 µM·h. Further, the intrinsic clearance (microsomal CLint) at 1 µM in series [8] is 16 µL/min/mg. Moreover, the fraction unbound at 1 h in the series filed under Homo sapiens turned out to be 0.07.

Take `CCOc1ccccc1CNC(=O)c1nc(C(C)(C)C)nc(O)c1O`: in [1], the half-maximal inhibitory concentration (IC50) is 10 nM. In addition, the IC95 in series [2] was more than 1000 nM; in series [3] it was 1000 nM.

The compound `Cn1c(C(C)(C)C)nc(C(=O)NCc2ccc(F)cc2C(N)=O)c(O)c1=O` gave a half-life in series [4] of 3.6 h. In addition, in series [5], the clearance was found to be 55 mL/min/kg. In series [6], the bioavailability stood at 23%. The half-maximal inhibitory concentration (IC50) in [1] was 20 nM. For the same compound, the IC95 in series [2] and in series [3] was 10 nM each time. In [7], this compound had an AUC of 0.6 µM·h. The fraction unbound at 1 h in the series filed under Homo sapiens stood at 0.06.

In the case of `CCOc1ccccc1CNC(=O)c1nc(C(C)(C)C)n(C)c(=O)c1O`, the IC50 in series [1] came out at 20 nM. For the same compound, the IC95 in series [2] was 500 nM; in [3] it was 120 nM.

Take `Cc1noc(-c2cc(F)ccc2CNC(=O)c2nc(C(C)(C)C)n(C)c(=O)c2O)n1`: in series [1], the IC50 amounted to 20 nM. Also, the IC95 in series [2] came to 120 nM; in series [3] it was 20 nM.

Regarding `CC(C)(C)c1nc(O)c(O)c(C(=O)NCc2ccc(F)cc2)n1`, in series [1], the IC50 worked out at 10 nM. Further, the IC95 in series [2] was 2500 nM; in [3] it was 250 nM.

Compound `CCNC(=O)c1cc(F)ccc1CNC(=O)c1nc(C(C)(C)C)n(C)c(=O)c1O` gave a half-life in series [4] of 2.6 h. Besides, the clearance in series [5] was 21 mL/min/kg. In series [6], this compound registered a bioavailability of 30%. In addition, the IC50 in series [1] amounted to 70 nM. In addition, the IC95 in series [2] and in series [3] was 20 nM each time. The exposure (AUC) in series [7] stood at 1.8 µM·h. Moreover, the fraction unbound at 1 h in the series listed under Homo sapiens turned out to be 0.03.

`CC(C)NC(=O)c1cc(F)ccc1CNC(=O)c1nc(C(C)(C)C)n(C)c(=O)c1O` gave a half-life in series [4] of 1.6 h. Moreover, the F with Rattus norvegicus [9] is on record as 44%. Moreover, the half-inhibitory concentration (IC50) in series [1] amounted to 90 nM. The IC95 in series [2] and in [3] was 60 nM throughout. The compound also came in with an exposure (AUC) with Rattus norvegicus [10] of 3.5 µM·h. The fraction unbound at 1 h in the series listed under Homo sapiens amounted to 0.01.

Regarding `CCCNC(=O)c1cc(F)ccc1CNC(=O)c1nc(C(C)(C)C)n(C)c(=O)c1O`, the concentration for half-maximal inhibition (IC50) in [1] turned out to be 70 nM. In addition, the figures for the IC95 in series [2] and in [3] were 60 nM and 30 nM, respectively. In the series filed under Homo sapiens, the free fraction (fraction unbound) at 1 h amounted to 0.02.

`Cn1c(C(C)(C)C)nc(C(=O)NCc2ccc(F)cc2)c(O)c1=O`: in series [1], the IC50 was found to be 10 nM. Further, the IC95 stood at 370 nM in series [2] and 120 nM in [3].

With `CC(C)(C)c1nc(O)c(O)c(C(=O)NCc2cccc3cc[nH]c23)n1`, the IC50 in series [1] was determined as 10 nM. Besides, the IC95 in series [2] and in [3] was more than 1000 nM throughout.

For the compound `CC(C)(C)c1nc(O)c(O)c(C(=O)NCc2ccc(F)cc2S(C)(=O)=O)n1`, the half-inhibitory concentration (IC50) in series [1] amounted to 60 nM.

Consider `Cn1c(C(C)(C)C)nc(C(=O)NCc2ccc(F)cc2S(C)(=O)=O)c(O)c1=O`, for which the half-life in series [4] was 1.8 h. Also, the clearance in [5] came to 37 mL/min/kg. For the same compound, the bioavailability in [6] worked out at 17%. Also, in series [1], the half-maximal inhibitory concentration (IC50) was 20 nM. The IC95 came out at 20 nM in series [2] and 10 nM in series [3]. The compound further came in with an AUC in series [7] of 0.6 µM·h. In addition, the intrinsic clearance (microsomal CLint) at 1 µM in series [8] came out at 63 µL/min/mg.

With `Cn1c(C(C)(C)C)nc(C(=O)NCc2cccc3cc[nH]c23)c(O)c1=O`, the IC50 in series [1] was 20 nM. For the same compound, the results for the IC95 in series [2] and in series [3] were more than 1000 nM and 1000 nM, respectively.

Turning to `CNC(=O)c1cc(F)ccc1CNC(=O)c1nc(C(C)(C)C)nc(O)c1O`, in series [1], the concentration for half-maximal inhibition (IC50) came to 20 nM.
